From ChEMBL document CHEMBL1139836, “Development of orally bioavailable and CNS penetrant biphenylaminocyclopropane carboxamide bradykinin B1 receptor antagonists” (J Med Chem, 2007)
The source made the active and inactive calls.

How the values were obtained:
[1] = Stability in monkey liver microsomes; assay type: ADME, Macaca mulatta, Microsome; conditions: rhesus monkey
[2] = Oral bioavailability in Sprague-Dawley rat at 10 mg/kg, po and 2 mg/kg, iv; assay type: ADME, organism-based; conditions: in vivo
How it was run: (§1)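 Sprague-Dawley rats, n = 3, dosed orally at 10 mg/kg and iv at 2 mg/kg. F% from oral versus iv exposure; half-life in hours, clearance in mL/min/kg.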

[3] = Stability in monkey hepatocytes; assay type: ADME, cell-based, Macaca mulatta, Hepatocyte; conditions: rhesus monkey
[4] = tested on: Mus musculus; experiment: Effect on complete Freund's adjuvant-induced hypersensitivity in mouse at 6 mg/kg, po; assay type: functional, organism-based; parameters: dose 6 mg/kg
How it was run: (§2)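 Humanized B1 knock-in mice and wild-type mice, 8-13 weeks old. Injected intraplantar with 30 µL of 50% CFA; 24 h later tested for von Frey tactile threshold (Dixon up-down). Then dosed po at 6, 20 or 60 mg/kg or vehicle (0.5% methylcellulose with 10 mg/mL malic acid, pH 4, 10 mL/kg). Paw withdrawal threshold read at 60 min. Two-way repeated-measures ANOVA with Tukey test.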

[5] = biological target: T1, B1 bradykinin receptor (Homo sapiens, UniProt P46663); experiment: Plasma concentration in hB1 knock-in-mouse at 60 mg/kg, po after 1 hr; assay type: ADME, organism-based; parameters: dose 60 mg/kg, route oral
T1 sequence (P46663 whole entry): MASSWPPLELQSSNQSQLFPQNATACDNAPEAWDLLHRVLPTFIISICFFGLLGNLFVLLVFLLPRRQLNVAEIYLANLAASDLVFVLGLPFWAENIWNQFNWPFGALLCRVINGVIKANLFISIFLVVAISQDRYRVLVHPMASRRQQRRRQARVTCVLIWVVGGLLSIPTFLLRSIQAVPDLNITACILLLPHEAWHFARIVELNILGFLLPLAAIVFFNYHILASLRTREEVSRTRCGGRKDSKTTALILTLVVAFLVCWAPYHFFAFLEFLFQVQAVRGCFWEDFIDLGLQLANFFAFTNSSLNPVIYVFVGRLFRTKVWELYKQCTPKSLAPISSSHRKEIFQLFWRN
How it was run: (§3)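 hB1 knock-in mice with CFA paw inflammation, dosed po at 6, 20 or 60 mg/kg in 0.5% methylcellulose with 10 mg/mL malic acid, pH 4. Plasma collected 60 min after dosing, following behavioural testing.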

[6] = Stability in dog liver microsomes; assay type: ADME, Canis lupus familiaris, Microsome
[7] = tested on: Liver microsomes; experiment: Stability in human liver microsomes; assay type: ADME, Microsome
[8] = Half life in Mongrel dog at 3 mg/kg, po and 1 mg/kg, iv; assay type: ADME, organism-based, Canis lupus familiaris; conditions: in vivo
How it was run: (§4)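 Mongrel dogs, n = 2, dosed orally at 3 mg/kg and iv at 1 mg/kg. F%, half-life in hours, clearance in mL/min/kg.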

[9] = tested on: Liver microsomes; experiment: Stability in rat liver microsomes; assay type: ADME, Microsome
[10] = tested on: Mus musculus; experiment: Effect on complete Freund's adjuvant-induced hypersensitivity in mouse at 60 mg/kg, po; assay type: functional, organism-based; parameters: dose 60 mg/kg; how it was run: as §2
[11] = Oral bioavailability in Mongrel dog at 3 mg/kg, po and 1 mg/kg, iv; assay type: ADME, organism-based, Canis lupus familiaris; conditions: in vivo; how it was run: as §4
[12] = Clearance in rhesus monkey at 3 mg/kg, po and 1 mg/kg, iv; assay type: ADME, organism-based, Macaca mulatta; conditions: in vivo
How it was run: (§5)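 Rhesus monkeys, n = 2, dosed orally at 3 mg/kg and iv at 1 mg/kg. F%, half-life in hours, clearance in mL/min/kg.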

[13] = biological target: T1, B1 bradykinin receptor; experiment: Plasma concentration in hB1 knock-in-mouse at 20 mg/kg, po after 1 hr; assay type: ADME, organism-based; parameters: dose 20 mg/kg, route oral; how it was run: as §3
[14] = Ratio of drug level in brain against plasma in African green monkey at 2 mg/kg, iv; conditions: read-out: BPR
[15] = biological target: T1, B1 bradykinin receptor; experiment: Plasma concentration in hB1 knock-in-mouse at 6 mg/kg, po after 1 hr; assay type: ADME, organism-based; parameters: dose 6 mg/kg, route oral; how it was run: as §3
[16] = Stability in rat hepatocytes; assay type: ADME, cell-based, Hepatocyte
[17] = Half life in rhesus monkey at 3 mg/kg, po and 1 mg/kg, iv; assay type: ADME, organism-based, Macaca mulatta; conditions: in vivo; how it was run: as §5
[18] = Clearance in Mongrel dog at 3 mg/kg, po and 1 mg/kg, iv; assay type: ADME, organism-based, Canis lupus familiaris; conditions: in vivo; how it was run: as §4
[19] = Oral bioavailability in rhesus monkey at 3 mg/kg, po and 1 mg/kg, iv; assay type: ADME, organism-based, Macaca mulatta; conditions: in vivo; how it was run: as §5
[20] = Stability in human hepatocytes; assay type: ADME, cell-based, Hepatocyte
[21] = tested on: Mus musculus; experiment: Effect on complete Freund's adjuvant-induced hypersensitivity in mouse at 20 mg/kg, po; assay type: functional, organism-based; parameters: dose 20 mg/kg; how it was run: as §2
[22] = Clearance in Sprague-Dawley rat at 10 mg/kg, po and 2 mg/kg, iv; assay type: ADME, organism-based; conditions: in vivo; how it was run: as §1
[23] = Half life in Sprague-Dawley rat at 10 mg/kg, po and 2 mg/kg, iv; assay type: ADME, organism-based; conditions: in vivo; how it was run: as §1
[24] = tested on: Rhesus monkey; experiment: Antidepressor effect in iv dosed rhesus monkey measured as blockade of DAK-induced blood pressure response; assay type: functional, Macaca mulatta
How it was run: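 Conscious rhesus monkeys primed with LPS 20 µg/kg iv and given 2 h equilibration. Baseline depressor response to des-Arg10-kallidin 0.3 µg/kg iv measured twice. Antagonist given as rising iv bolus doses of 3, 10, 30 and 100 µg/kg, each 5 min before a DAK challenge, with the fall in mean arterial pressure recorded. Plasma sampled 2 min after each dose. Crossover against vehicle, n = 3.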

[25] = biological target: T2, B1 bradykinin receptor (Homo sapiens) (UniProt P46663); experiment: Reversal of complete Freund's adjuvant-induced hyperalgesia in orally dosed hB1 knock-in-mouse; assay type: functional, organism-based; how it was run: as §2
T2 sequence (whole entry): T1 sequence (P46663 whole entry)

With COC(=O)c1c(Cl)cccc1-c1ccc([C@@H](C)NC(=O)C2(NC(=O)C(F)(F)F)CC2)c(F)c1 [MK0686] the Stability [1] was “Stable”, the bioavailability [2] was 34% and the Stability [3] was “Stable”. For the same compound, the Activity [4] was “inactive”, the concentration at 1 h [5] was 5 µM and the Stability [6] was “Stable”. The Stability [7] was “Stable”, the half-life [8] was 1.8 h and the Stability [9] was “Stable”. For the same compound, the Activity [10] was “inactive”, the bioavailability [11] was 33% and the clearance [12] was 13 mL/min/kg. For the same compound, the concentration at 1 h [13] was 3.5 µM, the Kp [14] was 0.4 and the concentration at 1 h [15] was 1 µM. For the same compound, the Stability [16] was “Stable”, the half-life [17] was 1.7 h and the clearance [18] was 9 mL/min/kg. The bioavailability [19] was 31%, the Stability [20] was “Stable” and the Activity [21] was “inactive”. It also gave a clearance [22] of 40 mL/min/kg, a half-life [23] of 0.4 h and an AD90 [24] of 0.047 mg/kg. It also gave an ED50 [25] of 9.76 mg/kg.
